Screens: PubChem, Sanford-Burnham Center for Chemical Genomics
In the library only some 0.79% were active in any assay of this set; here they are far more common.
hIAP block: human IAP inhibitors, primary screen, biochemical, luminescence, uHTS. hit rate 0.12% among 330,000. purified IAP, CDP-Star luminescence, 30 min. Intestinal-type alkaline phosphatase (Homo sapiens), P09923. inhibition, % at 10 µM;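 active means inhibition reaching a set limit with compound at 10 µM in the primary screen, cut at about 35% in these data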;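 further: plate controls were DMSO wells with enzyme for no effect and no-enzyme buffer wells for full effect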
Target sequence (P09923 whole entry, looked up): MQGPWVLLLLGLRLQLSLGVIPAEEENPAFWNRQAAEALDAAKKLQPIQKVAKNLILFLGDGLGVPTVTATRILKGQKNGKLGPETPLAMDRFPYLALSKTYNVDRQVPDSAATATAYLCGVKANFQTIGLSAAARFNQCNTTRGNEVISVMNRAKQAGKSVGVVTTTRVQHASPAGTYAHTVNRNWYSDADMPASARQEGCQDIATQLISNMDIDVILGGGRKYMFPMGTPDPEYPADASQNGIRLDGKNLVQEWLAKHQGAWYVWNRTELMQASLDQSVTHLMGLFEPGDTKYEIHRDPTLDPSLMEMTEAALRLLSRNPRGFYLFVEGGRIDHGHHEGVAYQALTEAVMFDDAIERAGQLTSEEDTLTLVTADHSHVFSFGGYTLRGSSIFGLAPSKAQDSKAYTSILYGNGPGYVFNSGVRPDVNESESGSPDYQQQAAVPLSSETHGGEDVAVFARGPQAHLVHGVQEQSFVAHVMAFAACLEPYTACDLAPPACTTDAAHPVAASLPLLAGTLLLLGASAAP
mIAP activ: activators of mouse IAP, primary screen, biochemical, luminescence, uHTS; hit rate 0.24% among 330,000; intestinal alkaline phosphatase [Mus musculus]; AID 2805, 2010; muIAP, CDP-Star luminescence, 30 min; stronger effect = higher value; 1 = vehicle-only enzyme signal, 0 = enzyme-free wells; activation factor at 10 µM;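 active means activation factor of at least 2 at 20 µM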
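Assay system: mouse IAP enzyme / Compound: DMSO-dissolved test compounds / Timing: 30 min, room temperature / Measured by: luminescence from enzymatic CDP-Star hydrolysis / Control set: DMSO-only wells, enzyme-free buffer wells as negative control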
hIAP act: human IAP activators, primary screen, biochemical, luminescence, uHTS. Intestinal-type alkaline phosphatase (Homo sapiens), P09923. purified human IAP, CDP-Star luminescence, 30 min; stronger effect = higher value; 1 = vehicle-only enzyme, 0 = enzyme-free background. activation factor at 10 µM. hit rate 0.16% among 330,000;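 active means activation factor of the enzyme at least 2-fold when tested at 20 µM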
mIAP block: inhibitors of mouse IAP, primary screen, biochemical, luminescence, uHTS; AID 2806, 2010; hit rate 0.2% among 330,000; inhibition, % at 10 µM; purified mouse IAP, CDP-Star luminescence, 30 min; intestinal alkaline phosphatase [Mus musculus];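 active means inhibition of at least 40% at 10 µM in the primary screen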;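 further: plate controls were DMSO with enzyme for no effect and no enzyme wells for full effect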
bIAP activator: bovine intestinal alkaline phosphatase activators, primary screen, biochemical, bovine IAP, CDP-star luminescence | alkaline phosphatase, intestinal [Bos taurus] | purified bovine IAP, 30 min; stronger effect = higher value; fold of DMSO-control signal, blank-subtracted | activation factor at 20 µM | hit rate 0.17% among 200,000 | AID 1016, 2008;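 active means activation factor of 2 or more at 20 µM, a signal rise over negative controls twice the positive control's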
bIAP inh: bovine intestinal alkaline phosphatase inhibitors, primary screen, selectivity assay for TNAP inhibitor project, biochemical, bovine IAP, CDP-star luminescence | inhibition, % at 20 µM | 190,000 tested, under 10 active | purified bovine IAP, 30 min | alkaline phosphatase, intestinal [Bos taurus] | AID 1019, 2008;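 active means over 50% inhibition of intestinal alkaline phosphatase at 20 µM in the single-dose screen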
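Assay system – bovine IAP enzyme · Quantity – bovine IAP at 1/65,000,000 final dilution · Detection – CDP-star luminescence signal · Times – 30 min reaction at room temperature · Also added – CDP-star substrate at 30 µM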
hIAP act conf: human IAP activators, confirmation, biochemical, luminescence, single concentration, uHTS hits; AID 434926, 2010; activation (%Activity, negative = activation), % at 8.3 µM; hit rate 10% among 880; shares compounds with hIAP act; purified IAP, CDP-Star luminescence, 30 min; stronger effect = lower value;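 active means at least twofold enzyme activation in any of six single-dose repeats, which the averaged readout prints as negative percent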
* marks the source's active call; other numbers are inactive results; / = not tested or not shown.

SMILES	hIAP block	mIAP activ	hIAP act	mIAP block	bIAP activator	bIAP inh	hIAP act conf
O=C(NCc1ccncc1)c1cn(-c2ccccc2)nc1-c1cccnc1	6.9	1.22	0.931	-22.0	1.3	-31.3	/
Cc1ccc(C)c(N2CCN(C(=O)c3ccc(Cl)c(NC4=NC5CS(=O)(=O)CC5S4)c3)CC2)c1 (configuration not stated)	-2.1	1.03	1.02	-3.5	/	/	/
COc1ccccc1C(=O)NCC(=O)NNc1ncnc(N)c1[N+](=O)[O-]	-159.2	0.752	2.59*	24.8	1.3	-30.4	-30.7
CCN1CCN(c2ccc(N3CCN(S(=O)(=O)c4cc([N+](=O)[O-])ccc4C)CC3)nn2)CC1	-7.8	1.01	1.08	-0.6	/	/	/
O=C(N/N=C/c1ccccn1)c1cc(C2CC2)[nH]n1	-110.3	0.792	2.1*	20.8	1.6	-59.3	-22.4
CSc1ccc(S(=O)(=O)NCCSc2ccccn2)cc1	-3.1	1.09	1.03	-9.2	0.9	11.0	/
CCOC(=O)C1CCN(C(=O)N2CCOCC2)CC1	-100.3	1.09	2*	-9.1	0.9	7.3	-7.6
COc1ccc(CNC(=O)c2ccccc2SCC(=O)N2CCCC2)cc1OC	-4.1	1	1.04	0.0	/	/	/
Cc1ccccc1S(=O)(=O)NNC(=O)C(=O)NNc1ccccn1	-210.2	0.91	3.1*	9.0	1.5	-49.3	0.5
Cc1cc(-n2c(SCC(=O)NCCC3=CCCCC3)nc3n[nH]c(C)c3c2=N)ccc1Cl	-105.6	1.21	2.06*	-21.2	/	/	-29.5
CC1(C)Cc2c(sc3[nH]c(=S)n(Cc4ccco4)c(=O)c23)CO1	10.4	0.77	0.896	23.0	1	4.0	/
O=C(NC(=S)NNC(=O)c1ccccc1O)c1ccccc1	-113.8	0.715	2.14*	28.5	/	/	1.6
O=C(Cc1ccccc1)NNC(=S)Nc1ccccc1	-117.7	0.929	2.18*	7.1	1.3	-33.4	9.3
C/C(=N\NC(=O)C1CC1)c1ccccc1Br	35.1*	1.02	0.649	-2.1	/	/	-30.1
Cc1ccc(NS(=O)(=O)c2ccc(NC(=O)C3CC3)cc2)c(C)c1	36.0*	1.1	0.64	-9.8	/	/	-1.6
Cc1noc(C(F)(F)F)c1C(=O)NNC(=O)c1ccccc1	6.5	0.91	0.935	9.0	/	/	/
Cc1noc(C)c1NC(=O)N(C)C[C@H]1Oc2ccc(NC(=O)NC(C)C)cc2C(=O)N([C@H](C)CO)C[C@H]1C	2.2	1.22	0.978	-21.6	/	/	/
CC(C)CC1NC(=O)c2ccccc2-n2c1nc1ccc(F)cc1c2=O (configuration not stated)	6.9	0.996	0.931	0.4	/	/	/
CCC(C)(C)C1CCc2[nH]nc(C(=O)N/N=C(\C)c3ccco3)c2C1 (configuration not stated)	-109.7	0.98	2.1*	2.0	/	/	62.7
COc1ccc(S(=O)(=O)N2CCOCC2)cc1NC(=O)/C=C/c1ccccc1	3.2	0.998	0.968	0.2	/	/	/
CC(C)CCNC(=O)Nc1ccc2c(c1)N(C)C(=O)CS2	-13.2	1.72	1.13	-72.1	0.8	21.0	/
CCCn1c(SCC(=O)NC2CCCCC2)nnc1-c1ccco1	-7.3	1	1.07	-0.2	/	/	/
COc1cc(Cl)ccc1OCc1cc(C(=O)N2CCCCCCC2)no1	38.9*	1.07	0.611	-7.3	/	/	34.5
CC(=O)NCC(=O)NC1CC(C)(C)Cc2c1cnn2-c1ccccc1 (configuration not stated)	-1.2	0.876	1.01	12.4	/	/	/
Fc1c(F)c(F)c(N/N=C/c2c[nH]c3ccccc23)c(F)c1F	-12.1	0.936	1.12	6.4	2.7*	-169.1	/
SMILES	hIAP block	mIAP activ	hIAP act	mIAP block	bIAP activator	bIAP inh	hIAP act conf
O=c1ccc2cc(O)c(O)cc2o1	40.3*	0.608	0.597	39.2	1	1.1	-17.8
CC(=O)Nc1ccc(C(=O)NC2CCSc3ccccc32)cc1 (configuration not stated)	7.9	0.999	0.921	0.1	/	/	/
CC(C)CCNC(=O)c1ccc2c(SCC(=O)O)c3c(nc2c1)CCCC3	6.0	0.932	0.94	6.8	2.4*	-139.1	/
CSc1ccccc1NC(=O)Nc1ccc(F)c(Cl)c1	19.5	2.28*	0.805	-127.6	1	0.9	/
CCCCNC(=S)NNC(=O)c1ccco1	43.7*	0.873	0.563	12.7	0.9	8.2	9.4
CC(C)(Oc1ccc(Cl)cc1)C(=O)NCC(c1ccco1)N1CCCCC1 (configuration not stated)	-10.3	1.05	1.1	-5.4	/	/	/
O=C(NNC(=O)c1nc2ccccc2[nH]1)OCc1ccccc1	-160.6	0.884	2.61*	11.6	/	/	-25.4
COc1ccc(NS(=O)(=O)c2cc3c4c(c2)CCN4C(=O)CC3)c(OC)c1	5.1	0.964	0.949	3.6	/	/	/
c1ccc(-c2nnc(CN3CCCCC3)o2)cc1	-4.3	1.17	1.04	-16.5	/	/	/
NS(=O)(=O)c1ccc2nc(NC(=O)c3ccc4ncsc4c3)sc2c1	35.6*	1.04	0.644	-4.1	/	/	-18.8
CCCCC(=O)c1ccc(O)cc1	4.0	0.94	0.96	6.0	0.9	11.7	/
COc1cc(NC(C)CCCN)c2ncccc2c1 (configuration not stated)	51.7*	0.991	0.483	0.9	/	/	-48.5
C=CCn1c(SCC(=O)NC2CC2)nnc1-c1cccc(OC)c1	40.6*	1.08	0.594	-8.3	/	/	-17.6
CCOc1ccc(CN2CCC(n3nccc3NC(=O)CCCc3ccccc3)CC2)cc1	-217.0	2.21*	3.17*	-120.5	/	/	1.4
CC(=O)Nc1ccc(S(=O)(=O)NNC(=O)C(=O)NNc2ccccn2)cc1	-184.6	0.926	2.85*	7.4	/	/	-31.0
Nc1cccc(C#Cc2ccc3c(c2)C(=O)/C(=C/c2ccsc2)O3)c1	15.6	1	0.844	-0.2	/	/	/
O=CC1=C(c2ccccc2)Oc2ccccc2O1	-4.5	0.985	1.04	1.5	/	/	/
COc1ccc(CNC(=O)c2csc(Cc3ccccc3)n2)cc1	-104.6	0.9	2.05*	10.0	0.9	9.0	9.3
Cc1cccc(S(=O)Cc2ccc(C(=O)N3CCOCC3)o2)c1 (configuration not stated)	-7.5	0.983	1.07	1.7	/	/	/
